Assay results collected from several papers.
Protocols differ between the studies behind these lines. ≈ marks a conversion by molar mass, not a printed value.

CNC(C)C1CCC(N)C(OC2C(N)CC(N)C(OC3OCC(C)(O)C(NC)C3O)C2O)O1 (stereo not shown) — MBC (Pseudomonas aeruginosa; microbial killing, broth dilution; ATCC27853; 24 h): 8000 µM (≈ 3820 µg/mL)
CCOC(=O)/C=C1/SC(N/N=C/c2c(-c3ccc(F)cc3)nc3ncccn23)=NC1=O — inhibition zone (Pseudomonas aeruginosa; microbial growth, well diffusion; ATCC27853; 100 µg/mL): 11 mm
CN[C@H](CC(C)C)C(=O)N[C@H]1C(=O)N[C@@H](CC(N)=O)C(=O)N[C@H]2C(=O)N[C@H]3C(=O)N[C@H](C(=O)N[C@H](C(=O)O)c4cc(O)cc(O)c4-c4cc3ccc4O)[C@H](O)c3ccc(c(Cl)c3)Oc3cc2cc(c3O[C@@H]2O[C@H](CO)[C@@H](O)[C@H](O)[C@H]2O[C@H]2C[C@](C)(N)[C@H](O)[C@H](C)O2)Oc2ccc(cc2Cl)[C@H]1O — MIC (Kocuria; microbial growth, broth dilution): 0.67 µM
CC(=O)c1sc(N/N=C/c2c(-c3ccccc3)nc3ncccn23)nc1C — inhibition zone (Pseudomonas aeruginosa; microbial growth, well diffusion; ATCC27853; 100 µg/mL): 14 mm
O=C(O)c1cn(C2CC2)c2cc(N3CCNCC3)c(F)cc2c1=O — MIC90 (Pseudomonas aeruginosa; microbial growth, broth dilution): 1.56 µM (≈ 0.517 µg/mL)
CCCS(=O)(=O)Oc1ccc(C=NNC(=O)CSc2nc3c(C)cccc3c(=O)n2-c2ccccc2)cc1OC — inhibition zone (Pseudomonas aeruginosa; microbial growth, well diffusion; 20 µg/mL): 2 mm
CO[C@H]1/C=C/O[C@@]2(C)Oc3c(C)c(O)c4c(c3C2=O)C2=NC3(CCN(CC(C)C)CC3)NC2=C(NC(=O)/C(C)=C\C=C\[C@H](C)[C@H](O)[C@@H](C)[C@@H](O)[C@@H](C)[C@H](OC(C)=O)[C@@H]1C)C4=O — MIC (Mycobacteroides abscessus; microbial growth, agar dilution; ATCC19977): 11.2 µM
COc1ccc(C=NNC(=O)CSc2nc3c(C)cccc3c(=O)n2-c2ccccc2)cc1OS(C)(=O)=O — inhibition zone (Pseudomonas aeruginosa; microbial growth, well diffusion; 20 µg/mL): 2 mm
CC1(C)S[C@@H]2[C@H](NC(=O)[C@H](N)c3ccccc3)C(=O)N2[C@H]1C(=O)O — MIC (Kocuria; microbial growth, broth dilution): 1.34 µM
Cc1ccc2[nH]nc(-c3nnc(Nc4ccc(F)cc4Cl)s3)c2c1 — MIC (Pseudomonas aeruginosa; microbial growth; ATCC27853): 96.1 µg/mL
